Tests used:
A549 [1] = experiment: Induction of apoptosis in human A549 cells assessed as live cells at 2 nM after 24 hrs by Annexin V-FITC/propidium iodide staining based flow cytometry (reference value: 98.84%); type: functional
[2] = Selectivity index, ratio of IC50 for human LO2 cells to IC50 for human A549 cells; type: functional
Procedure, shortened: (§1)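 MTT assay in normal cells and A549: seeding at 5 × 10³ cells/well for 24 h, 48 h compound exposure, then 5 mg/mL MTT for 4 h, DMSO solubilisation and absorbance at 570 nm. IC50 values came from dose–response curves of at least three independent experiments. Selectivity ratio = IC50 in normal cells / IC50 in A549.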

[3] = Selectivity index, ratio of IC50 for HLF to IC50 for human A549 cells; procedure, shortened: as §1
A549 [4] = experiment: Growth inhibition of human A549 cells after 48 hrs by MTT assay; type: functional, cell-based; conditions: A549, 48 h
HCT-116 = experiment: Growth inhibition of human HCT116 cells after 48 hrs by MTT assay; type: functional, cell-based; conditions: HCT-116, 48 h
Procedure, shortened: (§2)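 MTT assay: log-phase cells plated at 5 × 10³/well for 24 h, then exposed to a range of test concentrations for 48 h. MTT (5 mg/mL) added for 4 h, formazan dissolved in DMSO, absorbance read at 570 nm. IC50 is the concentration giving 50% growth inhibition, from dose-response curves; at least three independent experiments, mean ± SE.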

HepG2 = experiment: Growth inhibition of human HepG2 cells after 48 hrs by MTT assay; type: functional, cell-based; conditions: HepG2, 48 h; procedure, shortened: as §2
MDA-MB-231 = experiment: Growth inhibition of human MDA-MB-231 cells after 48 hrs by MTT assay; type: functional, cell-based; conditions: MDA-MB-231, 48 h; procedure, shortened: as §2
LoVo = experiment: Growth inhibition of human LoVo cells after 48 hrs by MTT assay; type: functional, cell-based; procedure, shortened: as §2
RKO = experiment: Growth inhibition of human RKO cells after 48 hrs by MTT assay; type: functional, cell-based; procedure, shortened: as §2
MCF7 = experiment: Antiproliferative activity against human MCF7 cells after 48 hrs by MTT assay; type: functional, cell-based; conditions: MCF7, 48 h; procedure, shortened: as §2
HeLa = experiment: Antiproliferative activity against human HeLa cells after 48 hrs by MTT assay; type: functional, cell-based; procedure, shortened: as §2
MGC-803 = experiment: Antiproliferative activity against human MGC803 cells after 48 hrs by MTT assay; type: functional, cell-based; conditions: MGC-803, 48 h; procedure, shortened: as §2
A549/CDDP = experiment: Growth inhibition of human A549/CDDP cells after 48 hrs by MTT assay; type: functional, cell-based; procedure, shortened: as §2
[5] = Growth inhibition of human HepG2/DOX cells after 48 hrs by MTT assay; type: functional, cell-based; procedure, shortened: as §2
[6] = Resistance factor, ratio of IC50 for human A549/CDDP cells to IC50 for human A549 cells; type: functional
Procedure, shortened: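 MTT assay: log-phase cells were seeded at 5 × 10³/well for 24 h, then exposed to a concentration series for 48 h. MTT (5 mg/mL) was added for 4 h, formazan was dissolved in DMSO, and A570 was read. IC50 values came from dose–response curves of at least three independent experiments. Resistance factor = IC50 in the resistant line / IC50 in the parental sensitive line.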

[7] = Inhibition of porcine brain tubulin polymerization measured every 60 secs for 90 mins by DAPI staining based fluorescence assay; parameters: species or system Sus scrofa
Procedure, shortened: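 Purified tubulin was tested in a kit assay. Final buffer: 80 mM PIPES sesquisodium (pH 6.9), 2.0 mM MgCl₂, 0.5 mM EGTA, 1 mM GTP, 10.2% glycerol. Compound (0.1–10 μM) was prewarmed at 37 °C for 1 min before tubulin was added. DAPI reporter fluorescence (ex 340 / em 410 nm) was read every 60 s for 90 min. Area under the curve gave percent inhibition versus control and the IC50.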

[8] = Antiproliferative activity against HLF after 48 hrs by MTT assay; type: cell-based; conditions: Homo sapiens; procedure, shortened: as §2
A549 [9] = experiment: Cell cycle arrest in human A549 cells assessed as accumulation at G2/M phase at 4 nM after 12 hrs by propidium iodide staining based flow cytometry (reference value: 10.13%); type: functional
Procedure, shortened: (§3)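 A549 seeded in six-well plates at 3 × 10⁵ cells/well and treated for 12 or 24 h; vehicle 0.01% DMSO. Cells fixed overnight in ice-cold 70% ethanol, treated with RNase A at 37 °C for 30 min, then stained with PI at 4 °C for 30 min. About 10 000 events acquired by flow cytometry at 488 nm; three experiments.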

A549 [10] = experiment: Cell cycle arrest in human A549 cells assessed as accumulation at G2/M phase at 4 nM after 24 hrs by propidium iodide staining based flow cytometry (reference value: 10.13%); type: functional; procedure, shortened: as §3
A549 [11] = experiment: Induction of apoptosis in human A549 cells assessed as early apoptotic cells at 2 nM after 24 hrs by Annexin V-FITC/propidium iodide staining based flow cytometry (reference value: 0.98%); type: functional
A549 [12] = experiment: Induction of apoptosis in human A549 cells assessed as late apoptotic cells at 2 nM after 24 hrs by Annexin V-FITC/propidium iodide staining based flow cytometry (reference value: 0.08%); type: functional
A549 [13] = experiment: Induction of apoptosis in human A549 cells assessed as necrotic cells at 2 nM after 24 hrs by Annexin V-FITC/propidium iodide staining based flow cytometry (reference value: 0.10%); type: functional
A549 [14] = experiment: Induction of apoptosis in human A549 cells assessed as live cells at 4 nM after 24 hrs by Annexin V-FITC/propidium iodide staining based flow cytometry (reference value: 98.84%); type: functional
A549 [15] = experiment: Induction of apoptosis in human A549 cells assessed as early apoptotic cells at 4 nM after 24 hrs by Annexin V-FITC/propidium iodide staining based flow cytometry (reference value: 0.98%); type: functional
A549 [16] = experiment: Induction of apoptosis in human A549 cells assessed as late apoptotic cells at 4 nM after 24 hrs by Annexin V-FITC/propidium iodide staining based flow cytometry (reference value: 0.08%); type: functional
A549 [17] = experiment: Induction of apoptosis in human A549 cells assessed as necrotic cells at 4 nM after 24 hrs by Annexin V-FITC/propidium iodide staining based flow cytometry (reference value: 0.10%); type: functional
A549 [18] = experiment: Induction of apoptosis in human A549 cells assessed as live cells at 2 nM after 48 hrs by Annexin V-FITC/propidium iodide staining based flow cytometry (reference value: 98.49%); type: functional
A549 [19] = experiment: Induction of apoptosis in human A549 cells assessed as early apoptotic cells at 2 nM after 48 hrs by Annexin V-FITC/propidium iodide staining based flow cytometry (reference value: 1.48%); type: functional
A549 [20] = experiment: Induction of apoptosis in human A549 cells assessed as late apoptotic cells at 2 nM after 48 hrs by Annexin V-FITC/propidium iodide staining based flow cytometry (reference value: 0.03%); type: functional
A549 [21] = experiment: Induction of apoptosis in human A549 cells assessed as necrotic cells at 2 nM after 48 hrs by Annexin V-FITC/propidium iodide staining based flow cytometry relative to control; type: functional
A549 [22] = experiment: Induction of apoptosis in human A549 cells assessed as live cells at 4 nM after 48 hrs by Annexin V-FITC/propidium iodide staining based flow cytometry (reference value: 98.49%); type: functional
A549 [23] = experiment: Induction of apoptosis in human A549 cells assessed as early apoptotic cells at 4 nM after 48 hrs by Annexin V-FITC/propidium iodide staining based flow cytometry (reference value: 1.48%); type: functional
A549 [24] = experiment: Induction of apoptosis in human A549 cells assessed as late apoptotic cells at 4 nM after 48 hrs by Annexin V-FITC/propidium iodide staining based flow cytometry (reference value: 0.03%); type: functional
A549 [25] = experiment: Induction of apoptosis in human A549 cells assessed as necrotic cells at 4 nM after 48 hrs by Annexin V-FITC/propidium iodide staining based flow cytometry relative to control; type: functional
L02 = experiment: Antiproliferative activity against human LO2 cells after 48 hrs by MTT assay; type: cell-based; conditions: L02, 48 h; procedure, shortened: as §2
BJ = experiment: Antiproliferative activity against human BJ cells after 48 hrs by MTT assay; type: cell-based; procedure, shortened: as §2
[26] = Selectivity index, ratio of IC50 for human BJ cells to IC50 for human A549 cells; type: functional; procedure, shortened: as §1
A549 [27] = experiment: Cell cycle arrest in human A549 cells assessed as accumulation at G2/M phase at 4 nM up to 24 hrs by propidium iodide staining based flow cytometry (reference value: 10.13%); type: functional; procedure, shortened: as §3

Row | Structure (SMILES) | Activity (A549 [1]) [%] | Ratio IC50 [2] | Ratio IC50 [3] | IC50 (A549 [4]) [µM] | IC50 (HCT-116) [µM] | IC50 (HepG2) [µM] | IC50 (MDA-MB-231) [µM] | IC50 (LoVo) [µM] | IC50 (RKO) [µM] | IC50 (MCF7) [µM] | IC50 (HeLa) [µM] | IC50 (MGC-803) [µM] | IC50 (A549/CDDP) [µM] | IC50 [5] [µM] | Ratio IC50 [6] | IC50 [7] [µM] | IC50 [8] [µM] | Activity (A549 [11]) [%] | Activity (A549 [12]) [%] | Activity (A549 [13]) [%] | other results
1 | C[Se]c1ccc(N(C)c2nc(C)nc3ccccc23)cc1F | 85.06 | 8 | 9.5 | 0.002 | 0.006 | 0.004 | 0.005 | 0.009 | 0.007 | 0.009 | 0.005 | 0.007 | 0.011 | 0.005 | 3.67 | 1.27 | 0.019 | 10.96 | 2.46 | 1.52 | Activity (A549 [9]): 60.89%; Activity (A549 [10]): 79.71%; Activity (A549 [14]): 60.27%; Activity (A549 [15]): 36.98%; Activity (A549 [16]): 1.97%; Activity (A549 [17]): 0.78%; Activity (A549 [18]): 63.84%; Activity (A549 [19]): 12.22%; Activity (A549 [20]): 16.6%; Activity (A549 [21]): 7.34%; Activity (A549 [22]): 34.36%; Activity (A549 [23]): 27.52%; Activity (A549 [24]): 25.29%; Activity (A549 [25]): 12.82%; IC50 (L02): 0.016 µM; IC50 (BJ): 0.019 µM; Ratio IC50 [26]: 9.5
2 | Cc1nc(N(C)c2ccc([Se]C#N)cc2)c2ccccc2n1 | 82.96 | 4.1 | 4.6 | 0.011 | 0.015 | 0.009 | 0.02 | 0.032 | 0.009 | 0.019 | 0.009 | 0.012 | 0.032 | 0.029 | 3.56 | 3.12 | 0.041 | 13.55 | 2.38 | 1.11 | Activity (A549 [27]): 69.69%; Activity (A549 [14]): 64.96%; Activity (A549 [15]): 27.46%; Activity (A549 [16]): 5.58%; Activity (A549 [17]): 1.77%; Activity (A549 [18]): 74.73%; Activity (A549 [19]): 17.56%; Activity (A549 [20]): 5.78%; Activity (A549 [21]): 1.94%; Activity (A549 [22]): 40.54%; Activity (A549 [23]): 21.45%; Activity (A549 [24]): 29.41%; Activity (A549 [25]): 7.59%; IC50 (L02): 0.037 µM; IC50 (BJ): 0.033 µM; Ratio IC50 [26]: 3.7

Reference: ChEMBL document CHEMBL4020840, “Synthesis and Biological Evaluation of Selenium-Containing 4-Anilinoquinazoline Derivatives as Novel Antimitotic Agents” (J Med Chem, 2018)
